From PubChem BioAssay
An excerpt weighted towards active compounds, which were near 3.3% of everything screened.
Cl transport mod – KCC2 cotransporter modulators, thallium flux, primary screen, cell-based, HEK293 KCC2, FluoZin-2 fluorescence, MLSMR. Solute carrier family 12 member 5 (Homo sapiens), Q9H2X9. KCC2 cells, thallium flux FluoZin-2 fluorescence. B-score of Tl+ flux slope (higher = more flux/activation; lower = inhibition) at 10 µM. hit rate 2.2% among 190,000. AID 1456, 2008;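 active = thallium flux slope and its plate-corrected score both differing from the plate sample mean at a set confidence after two filtering rounds, in either direction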;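 note: slope of fluorescence scaled to starting intensity during 10 to 20 s after thallium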
Target sequence (Q9H2X9 whole entry, looked up): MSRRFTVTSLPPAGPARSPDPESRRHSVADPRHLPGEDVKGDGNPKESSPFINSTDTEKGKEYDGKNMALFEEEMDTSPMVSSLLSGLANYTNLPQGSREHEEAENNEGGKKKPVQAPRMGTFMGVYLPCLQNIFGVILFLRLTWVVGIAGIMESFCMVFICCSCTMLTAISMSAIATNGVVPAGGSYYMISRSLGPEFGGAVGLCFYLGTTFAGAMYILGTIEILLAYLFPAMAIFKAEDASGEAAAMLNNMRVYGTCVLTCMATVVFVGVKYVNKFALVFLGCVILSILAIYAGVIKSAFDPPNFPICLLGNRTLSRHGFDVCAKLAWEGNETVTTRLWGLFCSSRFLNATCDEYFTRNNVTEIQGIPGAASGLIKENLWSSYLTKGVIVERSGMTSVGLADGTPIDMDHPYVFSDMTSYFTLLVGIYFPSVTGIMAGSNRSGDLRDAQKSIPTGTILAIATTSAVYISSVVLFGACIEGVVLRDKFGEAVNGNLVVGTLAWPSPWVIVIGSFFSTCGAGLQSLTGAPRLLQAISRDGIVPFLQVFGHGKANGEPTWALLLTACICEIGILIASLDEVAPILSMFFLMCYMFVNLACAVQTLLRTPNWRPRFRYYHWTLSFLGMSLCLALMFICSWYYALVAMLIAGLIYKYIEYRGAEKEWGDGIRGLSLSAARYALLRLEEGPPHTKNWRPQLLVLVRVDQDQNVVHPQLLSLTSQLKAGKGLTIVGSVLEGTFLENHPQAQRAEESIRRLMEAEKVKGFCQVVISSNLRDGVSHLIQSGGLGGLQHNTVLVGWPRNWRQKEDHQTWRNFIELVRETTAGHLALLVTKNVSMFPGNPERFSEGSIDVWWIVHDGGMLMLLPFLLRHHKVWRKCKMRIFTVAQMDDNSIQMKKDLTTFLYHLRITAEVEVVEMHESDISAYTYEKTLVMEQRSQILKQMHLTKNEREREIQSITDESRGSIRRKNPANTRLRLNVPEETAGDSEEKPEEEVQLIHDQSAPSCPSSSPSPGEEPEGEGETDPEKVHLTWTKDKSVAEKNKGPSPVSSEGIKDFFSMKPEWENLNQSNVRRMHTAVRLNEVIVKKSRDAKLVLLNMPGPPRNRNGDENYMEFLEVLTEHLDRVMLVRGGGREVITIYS
ROMK primary – ROMK potassium channel modulators, primary screen, cell-based, thallium flux, MLSMR library; Tet-inducible ROMK, thallium flux fluorescence; actives lie on both sides; hit rate 2% among 130,000; B-score at 10 µM;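 active = signal ratio slope over the read window, or its plate-corrected B-score, at least 3 SD from the plate mean, either direction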;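 note: B-score of the F/F0 ratio slope over 7 to 12 s after thallium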
PMI act hi M6P – human PMI activators, high substrate, primary screen, biochemical, fluorescence intensity, near-saturating mannose 6-phosphate; Mannose-6-phosphate isomerase (Homo sapiens), P34949; coupled PMI enzyme assay, resazurin fluorescence, 20 min; active compounds read high; 1 = untreated enzyme, 0 = substrate-free blank; activation factor at 20 µM; hit rate 0.34% among 190,000; AID 1216, 2008;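 active = activation factor of 2 or more at 20 µM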
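Material: human phosphomannose isomerase with PGI, G6PDH, diaphorase coupling enzymes. Quantity: 15 ng/mL PMI. Medium: HEPES pH 7.4 buffer with MgCl2 and Tween-20. Reagent: Near-saturating mannose-6-phosphate, 1.0 mM. Compound: 20 µM single dose. Times: enzyme reaction with compound 20 min at room temperature. Detection: resorufin fluorescence at Ex 544/Em 590 nm.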
ABCB1 inh – ABCB1 efflux pump inhibitors, primary screen, cell-based, multiplex, flow cytometry, ABCG2 counter-screen | AID 1326, 2008 | hit rate 0.067% among 190,000 | ATP-dependent translocase ABCB1 (Homo sapiens), P08183 | CCRF-Adr cells, JC-1 efflux | inhibition, % at 6.6 µM; in the data active = inhibition above about 40%;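 note: 0% = vehicle and 100% = reference inhibitor; higher value means more JC-1 retained so stronger ABCB1 efflux block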
PMI act – activators of human PMI, primary screen, biochemical, fluorescence intensity, near-Km mannose 6-phosphate; Mannose-6-phosphate isomerase (Homo sapiens), P34949; AID 1214, 2008; hit rate 0.005% among 190,000; activation factor at 20 µM; purified human PMI, coupled resazurin fluorescence, 20 min; active compounds read high; 1 = vehicle control, 0 substrate-free wells;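 active = activation factor of 2 or more at 20 µM, relative to plate controls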
ABCG2 inh – ABCG2 efflux pump inhibitors, primary screen, multiplex with ABCB1, IgMXP3 cells, flow cytometry; JC-1 efflux; inhibition, % at 6.6 µM; hit rate 0.1% among 190,000; AID 1325, 2008;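 active = inhibition above 80%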;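 note: 0% = DMSO and 100% = nicardipine control wells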
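System: two drug-resistant human cell lines, ABCG2 and ABCB1; controls: nicardipine high and DMSO low controls; times: 10 min exposure at 25 °C with rotation, no wash; detection: flow cytometry of retained JC-1 fluorescence; read-out basis: percent efflux inhibition, scaled nicardipine 100% to DMSO 0%; doses: one concentration, 6.6 µM final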
ROMK hit retest – ROMK channel modulator hit retest, confirmation, cell-based, thallium flux, duplicate, resupplied hits; normalized thallium flux (F/F0 slope) at 10 µM; fluorescence ratio; active compounds read low; AID 1917, 2009; shares compounds with ROMK primary; hit rate 54% among 3,000;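 active = Flux at 10 µM at least 3 SD below or above vehicle control mean in one or both replicates; inconclusive = no clear call, values can overlap the other calls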
Active calls of the source: *; ? = inconclusive; · = no result given.

SMILES	Cl transport mod	ROMK primary	PMI act hi M6P	ABCB1 inh	PMI act	ABCG2 inh	ROMK hit retest
CC1=C(C(=O)OC2CCCCC2)C(c2ccc(C)o2)C2=C(CCCC2=O)N1 (configuration not stated)	-2.31	-0.683	1	4.4	1.1	·	·
CCOC(=O)Nc1nc(-c2ccc(Cl)cc2Cl)cs1	0.684	-0.00821	0.9	0.9	0.9	2.2	·
COc1ccc(C)cc1NC(=O)CCN1CC(C)OC(C)C1 (configuration not stated)	0.757	1.06	1.1	0.4	1.2	2.2	·
O=C(Nc1nc2cc3c(cc2s1)OCO3)C1CC1	0.592	-0.634	·	·	·	·	·
CCCCc1ccc(NC(=S)Nc2ccc(Cl)c(S(=O)(=O)N(C)C)c2)cc1	0.29	-0.338	0.9	37.6	1	-0.8	·
CCc1ccc2nc3n[nH]c(N)c3cc2c1	·	·	1	0.2	1	2.2	·
CC(=O)N1C(C(=O)O)CSC1c1ccc(C)cc1 (configuration not stated)	-1.89	·	0.8	0.5	1	1.9	0.072
C/C(=N\Nc1nc(C(=O)O)cs1)c1ccccc1	0.737	·	0.8	-0.2	0.8	1.4	0.0769
CC(C)c1[nH]nc2c1C(c1cccs1)C(C#N)=C(N)O2 (configuration not stated)	-0.096	-5.67*	0.9	-0.2	0.9	-0.9	0.0582*
COc1ccccc1CN(Cc1cc2cc(C)cc(C)c2[nH]c1=O)Cc1nnnn1CC1CCCO1 (configuration not stated)	-1.61	-4.07*	0.9	3.6	1	4.2	0.0655*
CSc1nsc(SC)c1C(=O)N1CCN(S(=O)(=O)c2ccc(C)cc2)C1C(C)C (configuration not stated)	-0.235	-3.55*	0.9	0.6	1	1.1	0.0643*
CN(C)CCNC(=O)/C(=C/c1ccc(-c2cccc([N+](=O)[O-])c2)o1)NC(=O)c1ccccc1	0.646	-4.47*	1	0.3	1	5.6	0.0528*
C/C=C/c1c(F)c(F)c(Oc2ccc(C(=O)O)cc2)c(F)c1F	·	3.8*	1	0.4	1	0.7	0.0902
Oc1ccc(/C=N/n2cc(-c3ccccc3)[nH]c2=S)cc1	0.141	0.226	0.9	-0.1	0.9	-0.1	·
CCOC(=O)c1nc(C)nc(Sc2n[nH]c(-c3ccccc3)n2)c1C	-0.725	·	·	·	·	·	·
Clc1ccccc1CN1CCN(/N=C/C=C/c2ccco2)CC1	-0.146	-0.173	·	·	·	·	·
Cc1cc(/C=N/NC(=O)c2ccsc2)c(C)n1-c1cnccn1	0.586	0.188	1	0.3	1.1	0.8	0.0777
COc1ccc(-c2ccccc2)cc1NCc1ccc(OC)c(OC)c1	-0.0221	-0.652	0.8	0.0	0.8	-0.9	·
COC(=O)C1=C(C(=O)OC)[C@@H]2N(Cc3ccccc3)c3ccccc3[C@@]23C[C@@H](C(=O)OC)N(C(=O)CC(C)C)C3=N1	-1.44	·	·	·	·	·	?
Fc1ccc(N2CCN(c3ncnc4c3nnn4Cc3ccccc3Cl)CC2)cc1	0.597	-2.65*	·	1.2	·	5.0	0.0662*
COc1ccc(C(=O)NC(=S)Nc2ccc(CN3CCOCC3)cc2)cc1	0.303	·	·	·	·	·	·
O=C(CCc1cnccn1)NC1CCCc2c1cnn2-c1ccc(F)cc1F (configuration not stated)	0.631	-1.32	0.9	0.9	0.9	1.8	·
NC(=O)CSc1nccn1Cc1ccccc1	0.0229	1.56	1.1	0.1	1.1	-0.7	·
CCC1CCC(C(=O)NC(C(=O)NCCCN2CCCCC2C)C(C)C)CC1 (configuration not stated)	0.424	-0.131	1	0.6	1.1	1.3	·
O=C(/C(=C/c1cccnc1)n1ccnc1)c1ccc(Cl)cc1Cl	0.559	-5.61*	·	·	·	·	0.0301*
SMILES	Cl transport mod	ROMK primary	PMI act hi M6P	ABCB1 inh	PMI act	ABCG2 inh	ROMK hit retest
COc1ccc(Cl)cc1NC(=O)CCNC(=O)OCc1ccccc1	-0.909	-0.488	0.9	0.8	1	8.0	·
CC(C)CN(CC(C)C)C(=O)C12CCC(C)(C(=O)O1)C2(C)C (configuration not stated)	-0.687	1.06	1.1	0.5	1	0.7	·
CN(/C=C/C(=C\C=[N+](C)c1ccccc1)OCCCS(=O)(=O)[O-])c1ccccc1	-0.0162	-3.12*	1.3	0.5	1.2	0.9	0.0607*
CCN(CC)C(=O)C1CCCN(c2ccc([N+](=O)[O-])cc2/C=N/NC(=O)c2ccc([N+](=O)[O-])cc2)C1 (configuration not stated)	-1.17	·	1	1.8	1	14.7	?
Cc1ccc2c(c1)N(C(C)C(=O)NCc1ccc3c(c1)OCO3)C(=O)CO2 (configuration not stated)	1.23	·	·	·	·	·	·
CCOC(=O)C1CCN(C(=O)COc2cc(C)c(Br)cc2C)CC1	-0.0951	-4.9*	0.9	0.5	0.9	3.5	0.0581*
COc1cccc(CC2(CO)CCCN(Cc3c(C)cc(C)cc3-n3cccn3)C2)c1 (configuration not stated)	-1.34	-3.65*	1	4.7	0.9	9.7	0.0549*
COc1ccc(Nc2cc(Cl)nc(N)n2)cc1OC	0.759	0.0194	0.7	0.9	0.9	9.7	·
CC(C)(C)Nc1nc(NN)nc(NC(C)(C)C)n1	0.0534	-5.22*	1.1	-1.8	1.1	-1.3	0.0509*
CCOc1ccc(C2=Nn3c(nnc3-c3ccco3)SC2)cc1	0.157	·	0.9	1.0	0.9	4.9	·
COC(=O)c1ccc(OC(=O)c2ccc(OC)cc2)c(OC)c1	-0.21	-0.503	0.9	0.2	0.9	2.3	·
O=C(O)CCC(NC(=O)C1CCCN1C(=O)OCc1ccccc1)C(=O)O (configuration not stated)	0.373	1.47*	1	0.2	1.1	0.6	0.0842
CC1=CC(=C(C#N)c2nc3ccccc3s2)C=C(C)N1CC1CCCO1 (configuration not stated)	-0.291	0.595	0.6	-0.3	0.9	-3.0	·
O=C(Cn1nc(Cl)nc1Cl)c1cc2ccccc2oc1=O	·	-6.55*	1	0.7	1	5.3	0.0493*
